Measured values as given in article PMC5743405 (International Journal of Oncology, 2017).
Where two headings read alike, the source gives them in different places.

Columns and labels:
MCHR2 = assay: PathHunter β-arrestin; type: cell-based; conditions: 6 μM
In short: (§1)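 Vendor-run (DiscoveRx) PathHunter enzyme fragment complementation. β-Arrestin carries the EA fragment and the receptor carries ED; recruitment restores β-gal activity, read by chemiluminescence (RLU). Agonist % activity = vehicle-subtracted RLU relative to max control ligand (gpcrMAX) or to vehicle (orphanMAX). Antagonist % inhibition = 100% × (1 − vehicle-subtracted sample RLU / vehicle-subtracted EC80 agonist control RLU).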

CALCRL-RAMP3 = assay: PathHunter β-arrestin; type: cell-based; conditions: antagonist mode, 6 μM
In short: (§2)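 β-Arrestin recruitment assay: the enzyme acceptor is fused to β-arrestin and the ED fragment to the GPCR. Recruitment restores β-galactosidase, read by chemiluminescence. % activity = 100% × (test − vehicle)/(max control ligand − vehicle). % inhibition = 100% × (1 − (test − vehicle)/(EC80 control − vehicle)). An agonist hit needs >30% activity and RLU > baseline + 3×SD. An antagonist hit needs >35% inhibition and RLU < EC80 RLU − 3×SD.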

ADRA2C = assay: PathHunter β-arrestin; type: cell-based; conditions: antagonist mode, 6 μM
In short: as §2

MCHR1 = assay: PathHunter β-arrestin; type: cell-based; conditions: 6 μM
In short: as §1

[1] = tested on: chondrosarcoma cell growth; conditions: cited from earlier work
KISS1R = assay: PathHunter β-arrestin; type: cell-based; conditions: 6 μM
In short: as §1

PTHR2 = assay: PathHunter β-arrestin; type: cell-based; conditions: antagonist mode, 6 μM
TLR6 = assay: RT2 qPCR primer assay, JJ012 cells; type: cell-based, human
In short: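 RNA was extracted, checked by spectrophotometry and reverse-transcribed. Custom RT2 SYBR-Green primer assays were run on three samples in technical triplicate. Ct was normalised to mean GAPDH/ACTB, ΔΔCt taken versus control, and fold change = 2^−ΔΔCt.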

MC3R = assay: PathHunter β-arrestin; type: cell-based; conditions: 6 μM
In short: as §1

[2] = tested on: G1/S phase cell cycle progression; conditions: chondrosarcoma, cited from earlier work
NPSR1B = assay: PathHunter β-arrestin; type: cell-based; conditions: agonist mode, 6 μM
In short: as §1

ADRA1B = assay: PathHunter β-arrestin; type: cell-based; conditions: agonist mode, 6 μM
In short: as §2

GPR109A = assay: PathHunter β-arrestin; type: cell-based; conditions: antagonist mode, 6 μM
In short: as §1

CXCR3 = assay: PathHunter β-arrestin; type: cell-based; conditions: 6 μM
In short: (§3)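 Engineered cells express the receptor fused to one β-galactosidase fragment (ED) and β-arrestin fused to the complementing fragment (EA). Receptor activation recruits β-arrestin, which restores enzyme activity, and this is read by chemiluminescence (RLU). Agonist % activity is 100% × (test − vehicle)/(maximal control ligand − vehicle). Antagonist mode is challenged with an EC80 control agonist, and % inhibition is 100% × (1 − (test − vehicle)/(EC80 − vehicle)). Hits require >30% activity or >35% inhibition, plus a 3×SD RLU margin.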

TACR1 = assay: PathHunter β-arrestin; type: cell-based; conditions: 6 μM
In short: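 β-Arrestin recruitment to GPCR read by β-galactosidase fragment complementation and chemiluminescence. Agonist: % = 100 × (test − vehicle)/(max control ligand − vehicle), hit at >30% and RLU > baseline + 3 SD. Antagonist, against EC80 agonist: % inhibition = 100 × (1 − (test − vehicle)/(EC80 − vehicle)), hit at >35% and RLU < EC80 − 3 SD.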

CCR3 = assay: PathHunter β-arrestin; type: cell-based; conditions: 6 μM
In short: as §2

TLR8 = assay: western blot, JJ012 cells; type: cell-based, human; conditions: vs untreated control, overnight incubation
[3] = tested on: tumor suppressor miRNAs and onco-miRNAs; conditions: JJ012 cell line; ref [7]; cited from earlier work
MC4R = assay: PathHunter β-arrestin; type: cell-based; conditions: 6 μM
In short: as §1

CCR6 = assay: PathHunter β-arrestin; type: cell-based; conditions: antagonist mode, 6 μM
In short: as §3

PPYR1 = assay: PathHunter β-arrestin; type: cell-based; conditions: antagonist mode, 6 μM
HRH1 = assay: PathHunter β-arrestin; type: cell-based; conditions: agonist mode, 6 μM
In short: as §1

GPR1 = assay: PathHunter β-arrestin; type: cell-based; conditions: antagonist mode, 6 μM
In short: as §1

MC5R = assay: PathHunter β-arrestin; type: cell-based; conditions: 6 μM
In short: as §1

Q: What does the source list for Proline rich polypeptide 1 [PRP-1]?
A: % Activity (MCHR2; agonist mode): 1%; % Inhibition (MCHR2; antagonist mode): −3%; % Inhibition (CALCRL-RAMP3): 1%; % Inhibition (ADRA2C): −4%; % Activity (MCHR1; agonist mode): 1%; % Inhibition (MCHR1; antagonist mode): −4%; inhibition of chondrosarcoma cell growth ([1]; ref [4],[5]): 80–90%; inhibition of chondrosarcoma cell growth ([1]; ref [4],[6]): > 80%; % Activity (KISS1R; agonist mode): 1%; % Inhibition (KISS1R; antagonist mode): 3%; % Inhibition (PTHR2): −1%; gene expression (TLR6; 1 μg/ml PRP-1, heat map, vs nontreated control, technical triplicates): high expression; fold change (∆Ct) (TLR6; qRT-PCR): did not report significant fold change; % Activity (MC3R; agonist mode): 3%; % Inhibition (MC3R; antagonist mode): −6%; cell cycle progression ([2]; ref [4],[5]): halting G1/S phase cell cycle progression; cell cycle progression ([2]; ref [6]): halts cell cycle progression in G1/S transition; % Activity (NPSR1B): 2%; % Activity (ADRA1B): 1%; % Inhibition (GPR109A): −4%; % Activity (CXCR3; agonist mode): 1%; % Inhibition (CXCR3; antagonist mode): −1%; % Activity (TACR1; agonist mode): 1%; % Inhibition (TACR1; antagonist mode): −2%; % Activity (CCR3; agonist mode): 2%; % Inhibition (CCR3; antagonist mode): −3%; protein expression (TLR8): no indication of PRP-1 effect; miRNA regulation [3]: upregulate tumor suppressor miRNAs and downregulate onco-miRNAs; % Activity (MC4R; agonist mode): −1%; % Inhibition (MC4R; antagonist mode): −6%; % Inhibition (CCR6): 2%; % Inhibition (PPYR1): −4%; % Activity (HRH1): 1%; % Inhibition (GPR1): −5%; % Activity (MC5R; agonist mode): 2%; % Inhibition (MC5R; antagonist mode): −5%
